Reference: PMC8853703 (Chemical research in toxicology, 2021)

Key:
Type in all cases: cell-based, porcine
[1] = system: LLC-PK1 cells; test: JC-10 mitochondrial transmembrane potential assay; details: for effect of cisplatin on ΔΨm: CDDP 20 μM alone
[2] = system: caspase-3; test: Caspase-3 activity assay; details: CDDP 20 μM alone, 24 h
[3] = system: LLC-PK1 cells; test: CM-H2DCFDA general reactive oxygen species quantitation assay; details: CDDP 20 μM alone, 24 h
Method in brief: (§1)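 LLC-PK1 cells (M199, 10% FBS, 1% PS; 37 °C, 5% CO2) were seeded at 1×10^4 cells/well overnight. Probe loading was 5 μM CM-H2DCFDA for 30 min (general ROS) or 2.5 μM MitoSOX Red for 10 min (mitochondrial superoxide), then 3 PBS washes. […] After PBS washes, fluorescence was read in PBS at Ex/Em 485/535 nm (DCF) or 510/580 nm (MitoSOX). Three independent experiments.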

[4] = system: caspase-9; test: Caspase-9 activity assay; details: CDDP 20 μM alone, 24 h
Method in brief: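 Supernatant was mixed 1:1 with HEPES pH 7.4 caspase buffer (CHAPS, glycerol, EDTA, 10 mM DTT) holding 100 μM Ac-LEHD-pNA. Incubation was 90 min at 37 °C, read as absorbance at 400 nm, with activity normalised to BCA total protein.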

[5] = system: LLC-PK1 cells; test: MitoSOX Red mitochondrial superoxide detection assay; details: CDDP 20 μM alone, 24 h
Method in brief: as §1

Compound: N#CC(C#N)=NNc1ccc(OC(F)(F)F)cc1 [FCCP, Carbonyl cyanide-p-trifluoromethoxyphenylhydrazone]
- ΔΨm with positive control ([1]; FCCP 10 μM): depolarized ΔΨm

Compound: N.N.[Cl][Pt][Cl] [cisplatin, cis-Diamminedichloroplatinum (II), reference compound]
- effect of cisplatin on ΔΨm ([1]; 6 h): not significantly affected
- effect of cisplatin on ΔΨm ([1]; 24 h): substantial loss of the ΔΨm
- effect of cisplatin on ΔΨm ([1]; 48 h): nearly complete gradient collapse
- effect of cisplatin on caspase-3 activity [2]: greatly elevated
- effect of cisplatin on general ROS [3]: increased
- effect of cisplatin on caspase-9 activity [4]: greatly elevated
- effect of cisplatin on O2•− generated in mitochondria [5]: increased
